Bioassay records (PubChem BioAssay)
In the library only some 5.8% were active in any assay of this set; here they are far more common.
PLK1 kinase inh – PLK1 (human) kinase inhibition | P53350 | inhibition, % at 10 µM | recombinant PLK1 kinase, TR-FRET peptide phosphorylation | 97,000 tested, 0.53% active | AID 619;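 active means inhibition of 50% or more in the single-concentration screen; inactive means inhibition below 50%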;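 further: 0% = DMSO max control and 100% = H-89 dihydrochloride min control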
PTK2B oligo ant – antagonists of human Pyk2 oligomerization | 99,000 tested, 0.83% active | Q14289 | AID 1347419 | Q293 cells, Pyk2 FERM NanoBiT luminescence; hits give low values | z-score (the deposit names both 25 µM and 10 µM);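 active means Z-score of -3 or lower, scaled per plate to the spread of control and sample wells; inactive means z-score above -3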;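 further: negative z-score means lost luminescence so less FERM oligomerization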
Target sequence (Q14289 whole entry, looked up): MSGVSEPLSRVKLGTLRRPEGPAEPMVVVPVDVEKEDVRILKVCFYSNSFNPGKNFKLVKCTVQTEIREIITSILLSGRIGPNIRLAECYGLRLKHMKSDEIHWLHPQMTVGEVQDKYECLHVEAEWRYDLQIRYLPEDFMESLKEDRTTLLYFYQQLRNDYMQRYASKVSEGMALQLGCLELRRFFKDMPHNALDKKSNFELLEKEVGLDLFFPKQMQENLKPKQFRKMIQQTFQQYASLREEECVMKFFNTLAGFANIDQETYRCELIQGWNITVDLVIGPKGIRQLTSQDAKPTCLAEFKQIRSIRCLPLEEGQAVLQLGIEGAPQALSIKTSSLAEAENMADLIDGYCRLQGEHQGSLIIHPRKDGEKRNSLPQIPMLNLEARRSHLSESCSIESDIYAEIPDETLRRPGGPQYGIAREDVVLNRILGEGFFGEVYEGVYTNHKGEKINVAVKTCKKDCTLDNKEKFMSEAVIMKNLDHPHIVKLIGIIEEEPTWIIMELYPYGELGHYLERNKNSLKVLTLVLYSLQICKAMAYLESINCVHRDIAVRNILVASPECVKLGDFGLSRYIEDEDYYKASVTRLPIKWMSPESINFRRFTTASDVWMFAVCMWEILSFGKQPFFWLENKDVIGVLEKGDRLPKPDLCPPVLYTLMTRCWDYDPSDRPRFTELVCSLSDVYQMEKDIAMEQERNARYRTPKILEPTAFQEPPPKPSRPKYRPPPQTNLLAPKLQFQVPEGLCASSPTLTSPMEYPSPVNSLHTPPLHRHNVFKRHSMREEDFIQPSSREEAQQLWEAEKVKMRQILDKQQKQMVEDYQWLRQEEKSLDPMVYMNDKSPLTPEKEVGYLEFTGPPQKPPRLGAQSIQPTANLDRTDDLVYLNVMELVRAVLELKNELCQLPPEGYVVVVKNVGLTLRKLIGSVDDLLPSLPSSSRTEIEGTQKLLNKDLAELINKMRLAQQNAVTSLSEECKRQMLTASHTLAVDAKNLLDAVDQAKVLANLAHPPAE
Plk1 PBD FP – Plk1 (human) PBD binding inhibition. inhibition, %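 (tested at about 20 µM)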. Plk1 PBD phosphopeptide binding, fluorescence polarization. 97,000 tested, 0.13% active. P53350; in the data active means inhibition above about 34%, passing the limit was not always enough
HIV Rev-RRE inh – disrupts HIV-1 Rev binding to RRE RNA; inhibition, % at 8 µM; AID 704; P05866; Rev peptide-RRE RNA binding, FRET; 97,000 tested, 0.79% active;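 active means inhibition above the screen-wide mean plus 3 SD, cut at about 35% in these data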;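 further: 0% = median DMSO wells and 100% = median Neomycin B control wells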
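Test system: labelled RRE RNA duplex and labelled Rev peptide. Times: 5 min compound–RNA preincubation, then 15 min with peptide, 25 °C. Doses: single-dose 8 µM. Measured by: FRET, excitation 480 nm, emission 540 nm donor and 671 nm acceptor. Measure: % inhibition of FRET ratio versus controls.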
FAK blocker – blocks human focal adhesion kinase activity | Q05397 | biochemical FAK kinase activity assay | inhibition, %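 (tested at 7 µM)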 | 97,000 tested, 0.84% active; in the data active means inhibition above about 19%;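 further: 0% = DMSO and 100% = reference compound high control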
Cav32 inh – human Cav3.2 channel inhibition, primary screen | O95180 | B-score at 10 µM | Cav3.2-expressing cells, Fluo-4 calcium fluorescence FDSS; hits give low values | 100,000 tested, 4% active;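 active means single-dose well whose peak fluorescence ratio is a statistical outlier from its plate by either plate-standardised score or position-corrected B-score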
* = called active by the depositor; [ ] = remark or other dose.

Results for CC(C)OC(=O)[C@H]1[C@H](c2ccc(Cl)cc2)[C@@](C#N)(C(N)=O)[C@@H]2C=CC(C(N)=O)=CN21 ?
PLK1 kinase inh: 47; PTK2B oligo ant: 0.03; Plk1 PBD FP: -22; HIV Rev-RRE inh: 16; FAK blocker: -1; Cav32 inh: -0.54

Results for CC(C)c1ccc(C2NC(=O)NC3=C2CCc2ccccc23)cc1 (stereo unspecified) ?
PLK1 kinase inh: -2; PTK2B oligo ant: 0.12; Plk1 PBD FP: 35; HIV Rev-RRE inh: 6; FAK blocker: -1

How did Cn1cc(C(c2ccccn2)c2cn(C)c3ccccc23)c2ccccc21 do in these assays?
PLK1 kinase inh: -16; PTK2B oligo ant: -1.3; Plk1 PBD FP: -10; HIV Rev-RRE inh: 11; FAK blocker: -1; Cav32 inh: -6.6*

Results for CC(=O)c1ccc(N2CCN(C(=O)C3(S(=O)(=O)c4ccc(Cl)cc4)CC3)CC2)cc1 ?
PLK1 kinase inh: -3; PTK2B oligo ant: -0.17; Plk1 PBD FP: 5; HIV Rev-RRE inh: 14; FAK blocker: -1; Cav32 inh: 0.51

How did CC(C)c1ccc(C2C3=C(CC(C)(C)CC3=O)NC3=C2C(=O)c2ccccc23)cc1 (stereo unspecified) do in these assays?
PLK1 kinase inh: -9; PTK2B oligo ant: -3*; Plk1 PBD FP: -34; HIV Rev-RRE inh: 7; FAK blocker: 1; Cav32 inh: -2.2

Results for Cc1ccc(NC(=O)c2cnn(-c3ccccc3)c2NC(=O)c2ccco2)cc1C ?
PLK1 kinase inh: 0; PTK2B oligo ant: -1.8; Plk1 PBD FP: 2; HIV Rev-RRE inh: 0; FAK blocker: 2; Cav32 inh: -0.99

Results for Fc1cccc2sc(Nc3nnc(-c4ccccc4)o3)nc12 ?
PLK1 kinase inh: -22; PTK2B oligo ant: -1.3; Plk1 PBD FP: -37; HIV Rev-RRE inh: 1; FAK blocker: -10; Cav32 inh: -5*

How did Cc1cc(C)c(NC(=O)C(C)c2cccc(C(=O)c3ccccc3)c2)c(C)c1 (stereo unspecified) do in these assays?
PLK1 kinase inh: -5; PTK2B oligo ant: -0.51; Plk1 PBD FP: 13; HIV Rev-RRE inh: 16; FAK blocker: 5; Cav32 inh: -5.5*

What do the screens show for `CCn1c(CNc2ccc(F)cc2)nnc1SCC(=O)N1CCCc2ccccc21`?
PLK1 kinase inh: -10; PTK2B oligo ant: 0.42; Plk1 PBD FP: -8; HIV Rev-RRE inh: 5; FAK blocker: -5; Cav32 inh: -2.8

What do the screens show for `CCn1c(N2CCN(CC(=O)c3c[nH]c4ccccc34)CC2)nc2c1c(=O)[nH]c(=O)n2C`?
PLK1 kinase inh: -5; PTK2B oligo ant: 1.3; Plk1 PBD FP: 11; HIV Rev-RRE inh: 6; FAK blocker: 3; Cav32 inh: 2.4

Results for Cc1ccc(NC(=O)c2cc([N+](=O)[O-])ccc2NCc2cccnc2)cc1 ?
PLK1 kinase inh: -7; PTK2B oligo ant: -2.9; Plk1 PBD FP: -8; HIV Rev-RRE inh: 3; FAK blocker: -1; Cav32 inh: -0.37

How did O=C(Nc1ccccc1N1CCOCC1)c1ccc2ccccc2n1 do in these assays?
PLK1 kinase inh: -3; PTK2B oligo ant: -3.6*; Plk1 PBD FP: -18; HIV Rev-RRE inh: 7; FAK blocker: 0; Cav32 inh: 0.54

How did C=CCNC(=O)c1onc(CSc2cccc(OC)c2)c1C(=O)O do in these assays?
PLK1 kinase inh: -9; Plk1 PBD FP: 15; HIV Rev-RRE inh: 2; FAK blocker: -7; Cav32 inh: 0.62

How did CCOc1ccc2nc(SCC(=O)N3CCCc4ccccc43)sc2c1 do in these assays?
PLK1 kinase inh: -9; PTK2B oligo ant: -0.38; Plk1 PBD FP: 1; HIV Rev-RRE inh: 8; FAK blocker: 1; Cav32 inh: -4.7*

What do the screens show for `Cc1ccc(NC(=O)CSc2nnnn2-c2ccc3c(c2)OCO3)cc1C`?
PLK1 kinase inh: -13; PTK2B oligo ant: 0.84; Plk1 PBD FP: 20; HIV Rev-RRE inh: 5; FAK blocker: 3; Cav32 inh: 0.18

How did Cc1ccc(C(=O)NCCSC2CCCCC2)cc1S(=O)(=O)Nc1ccccc1 do in these assays?
PLK1 kinase inh: -16; PTK2B oligo ant: -1.7; Plk1 PBD FP: 1; HIV Rev-RRE inh: 10; FAK blocker: 2; Cav32 inh: -3.8*

Results for Cc1ccc(S(=O)(=O)c2ccc(Cl)cc2)cc1S(=O)(=O)N1CCOCC1 ?
PTK2B oligo ant: -0.55; Cav32 inh: -3.6*

How did Cc1ccc(C(=O)NC(=S)Nc2ccc(Oc3ccc(Cl)cc3)cc2)cc1 do in these assays?
PLK1 kinase inh: -14; PTK2B oligo ant: 0.18; Plk1 PBD FP: 20; HIV Rev-RRE inh: 0; FAK blocker: 4; Cav32 inh: -0.99

What do the screens show for `O=C1c2ccccc2C(Nc2ccc3c(c2)OCCO3)N1Cc1ccccc1` (stereo unspecified)?
PLK1 kinase inh: -5; Plk1 PBD FP: -20; Cav32 inh: -6.2*

What do the screens show for `COc1ccc(-n2cnc3c(cnn3CCC#N)c2=N)cc1`?
PLK1 kinase inh: -5; PTK2B oligo ant: 0.45; Plk1 PBD FP: 17; HIV Rev-RRE inh: 12; FAK blocker: 3

What do the screens show for `COc1ccccc1C(=O)NCC(=O)OC(C)C(=O)NC(=O)NC1CCCCC1` (stereo unspecified)?
PLK1 kinase inh: -6; PTK2B oligo ant: 0.09; Plk1 PBD FP: -25; HIV Rev-RRE inh: 7; FAK blocker: -1; Cav32 inh: 0.093

What do the screens show for `CC(C)Nc1nc(NC(C)C)nc(N(C#N)CCOc2ccc(Cl)cc2Cl)n1`?
PLK1 kinase inh: -17; PTK2B oligo ant: -2.5; Plk1 PBD FP: 0; HIV Rev-RRE inh: 1; FAK blocker: 6; Cav32 inh: -5*

Results for CC(C)CCn1c(N2CCN(c3cccc(Cl)c3)CC2)nc2c1c(=O)[nH]c(=O)n2C ?
PTK2B oligo ant: -0.12; Cav32 inh: -8.5*

What do the screens show for `CCCCCCc1cc2cc(C(=O)NC)c(=N)oc2cc1O`?
PLK1 kinase inh: -3; PTK2B oligo ant: -2.2; Plk1 PBD FP: -11; HIV Rev-RRE inh: 70*; FAK blocker: 4; Cav32 inh: -9.3*

Results for O=C(O)CSc1nnc(-c2cccs2)n1-c1ccc(Cl)cc1 ?
PLK1 kinase inh: -12; PTK2B oligo ant: 0.57; Plk1 PBD FP: -11; HIV Rev-RRE inh: 6; FAK blocker: -2; Cav32 inh: 0.78

Results for CCOC(=O)N1CCN(/C=C(\C#N)c2nc3ccccc3s2)CC1 ?
PLK1 kinase inh: -16; PTK2B oligo ant: 0.71; Plk1 PBD FP: -50; HIV Rev-RRE inh: 53*; FAK blocker: -13; Cav32 inh: -1

How did CCC(C)n1c(SCc2ccccc2)nc2ccsc2c1=O (stereo unspecified) do in these assays?
PTK2B oligo ant: -0.67

Results for COCCN(C(=O)C(C)C)c1nnc(-c2cccc(C)c2)s1 ?
PLK1 kinase inh: -13; PTK2B oligo ant: -1.9; Plk1 PBD FP: -5; HIV Rev-RRE inh: 7; FAK blocker: -3; Cav32 inh: -0.84

What do the screens show for `CCCc1cc(-c2n[nH]c(=S)n2C(C)c2ccccc2)cs1` (stereo unspecified)?
PLK1 kinase inh: -1; PTK2B oligo ant: -0.11; Plk1 PBD FP: -18; HIV Rev-RRE inh: -1; FAK blocker: 2; Cav32 inh: -4.6*
